How the values were obtained:
Rattus norvegicus [1] = experiment: Biodistribution of I-125 labeled compound in rat muscle, 2 min after intravenous injection value expressed in average % dose per organ; value may range from 5.84 to 12.8; format: ADME, organism-based, Muscle tissue; conditions: in vivo
Rattus norvegicus [2] = species on record: Rattus norvegicus; experiment: Distribution coefficient at pH 7.4 in rat; format: ADME, organism-based
Summary of the method: (§1)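 Octanol/buffer partition: I-125 labeled diamine mixed with 3 g each of 1-octanol and 0.1 M phosphate buffer at pH 7.0 or 7.4, vortexed 3× 1 min, centrifuged 5 min. Two 0.5 g samples of each layer counted. Value is cpm/g octanol over cpm/g buffer, usually repeated three times.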

[3] = Biodistribution of [125I]- compound in a monkey lungs.1h after intravenous injection. the value expressed in %dose/gram; conditions: simiiformes, in vivo
[4] = Biodistribution of [125I]- compound in a monkey blood. 1 hr after intravenous injection. the value expressed in %dose/gram; conditions: simiiformes, in vivo
Rattus norvegicus [5] = species on record: Rattus norvegicus; experiment: Effect of specific activity of compound on biodistribution in rats brain 1 hr after injection at the dose of 6.25 mg value expressed in average % dose per organ; value may range from 1.95 to 2.70; format: ADME, organism-based; conditions: in vivo
Summary of the method: (§2)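 Rats received an intravenous injection of the I-125 labeled diamine with added unlabeled carrier (6.25, 2.5, 0.25 or 0.025 mg per dose). At 1 h, organs were counted. Percent dose per organ came from comparing tissue radioactivity with diluted aliquots of the injected dose. Values are the average and range of 3 rats. Brain/blood ratio was taken from % dose per gram, calculated using mean organ weights (brain 1.65 g; blood 18 g).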

[6] = Biodistribution of […] compound in a monkey blood. 1 hr after intravenous injection. the value expressed in%dose/organ; format: ADME, organism-based; conditions: simiiformes, in vivo
Summary of the method: (§3)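 Monkey sedated with ketamine and anesthetized with nembutal, then given ~100 μCi [125I] label (~7 mCi/mg) intravenously. Killed 1 h later by nembutal overdose. Organs dissected, weighed and counted. % dose per organ found against diluted injected-dose aliquots; % dose per gram also reported; brain/blood from per-gram values. Single animal.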

Rattus norvegicus [7] = species on record: Rattus norvegicus; experiment: Effect of specific activity of compound on biodistribution in rats thyroid 1 hr after injection at the dose of 0.25 mg value expressed in average % dose per organ; value may range from 0.17 to 0.19; format: ADME, organism-based, Thyroid gland; conditions: in vivo; summary of the method: as §2
Rattus norvegicus [8] = species on record: Rattus norvegicus; experiment: Effect of specific activity of compound on biodistribution in rats thyroid 1 hr after injection at the dose of 2.5 mg value expressed in average % dose per organ; value may range from 0.12 to 0.14; format: ADME, organism-based, Thyroid gland; conditions: in vivo; summary of the method: as §2
[9] = Biodistribution of [125I]- compound in a monkey liver. 1 hr after intravenous injection. the value expressed in %dose/gram; conditions: simiiformes, in vivo
Rattus norvegicus [10] = species on record: Rattus norvegicus; experiment: Effect of specific activity of compound on biodistribution in rats heart 1 hr after injection at the dose of 6.25 mg value expressed in average % dose per organ; value may range from 0.30 to 0.36; format: ADME, organism-based; conditions: in vivo; summary of the method: as §2
[11] = Biodistribution of […] in a monkey thyroid. 1 hr after intravenous injection. the value expressed in %dose/gram; format: ADME, organism-based, Thyroid gland; conditions: simiiformes, in vivo; summary of the method: as §3
Rattus norvegicus [12] = experiment: Biodistribution of I-125 labeled compound in rat muscle, 1 hr after intravenous injection. value expressed in average % dose per organ; value may range from 8.99 to 14.4; format: ADME, organism-based, Muscle tissue; conditions: in vivo
Rattus norvegicus [13] = species on record: Rattus norvegicus; experiment: Effect of specific activity of compound on biodistribution in rats muscle after injection at the dose of 0.025 mg value expressed in average % dose per organ; value may range from 11.6 to 12.9; format: ADME, organism-based, Muscle tissue; conditions: in vivo; summary of the method: as §2
Rattus norvegicus [14] = species on record: Rattus norvegicus; experiment: Effect of specific activity of compound on biodistribution in rats lungs 1 hr after injection at the dose of 0.25 mg value expressed in average % dose per organ; value may range from 12.0 to 20.3; format: ADME, organism-based, Lung; conditions: in vivo; summary of the method: as §2
Rattus norvegicus [15] = species on record: Rattus norvegicus; experiment: Effect of specific activity of compound on biodistribution in rats lungs 1 hr after injection at the dose of 6.25 mg value expressed in average % dose per organ; value may range from 2.70 to 7.70; format: ADME, organism-based, Lung; conditions: in vivo; summary of the method: as §2
[16] = Biodistribution of [125I]- compound in a monkey thyroid. 1 hr after intravenous injection. the value expressed in %dose/organ; conditions: simiiformes, in vivo
Rattus norvegicus [17] = experiment: Biodistribution of I-125 labeled compound in rat blood, 1 hr after intravenous injection. value expressed in average % dose per organ; value may range from 0.92 to 1.31; format: ADME, organism-based; conditions: in vivo
Rattus norvegicus [18] = species on record: Rattus norvegicus; experiment: Effect of specific activity of compound on biodistribution in rats heart 1 hr after injection at the dose of 0.25 mg value expressed in average % dose per organ 0.69 to 0.74; format: ADME, organism-based; conditions: in vivo; summary of the method: as §2
Rattus norvegicus [19] = experiment: Biodistribution of I-125 labeled compound in rat thyroid, 2 min after intravenous injection. value expressed in average % dose per organ; value may range from 0.20 to 0.23; format: ADME, organism-based, Thyroid gland; conditions: in vivo
[20] = Biodistribution of [125I]- compound in a monkey spleen. 1 hr after intravenous injection. the value expressed in %dose/gram; conditions: simiiformes, in vivo
Rattus norvegicus [21] = species on record: Rattus norvegicus; experiment: Distribution coefficient at pH 7.0 in rat; format: ADME, organism-based; summary of the method: as §1
[22] = Biodistribution of [125I]- compound in a monkey bone. 1 hr after intravenous injection. the value expressed in %dose/gram; conditions: simiiformes, in vivo
Rattus norvegicus [23] = experiment: Biodistribution of I-125 labeled compound in rat heart, 2 min after intravenous injection. value expressed in average % dose per organ; value may range from 3.03 to 3.55; format: ADME, organism-based; conditions: in vivo
[24] = Biodistribution of [125I]- compound in a monkey kidneys. 1 hr after intravenous injection. the value expressed in%dose/organ; conditions: simiiformes, in vivo
Rattus norvegicus [25] = species on record: Rattus norvegicus; experiment: Effect of specific activity of compound on biodistribution in rats lungs after injection at the dose of 0.025 mg value expressed in average % dose per organ; value may range from 12.0 to 14.5; format: ADME, organism-based, Lung; conditions: in vivo; summary of the method: as §2
Rattus norvegicus [26] = species on record: Rattus norvegicus; experiment: Effect of specific activity of compound on biodistribution in rats liver after injection at the dose of 0.025 mg value expressed in average % dose per organ; value may range from 6.23 to 7.26; format: ADME, organism-based; conditions: in vivo; summary of the method: as §2
Rattus norvegicus [27] = species on record: Rattus norvegicus; experiment: Effect of specific activity of compound on biodistribution in rats brain to blood ratio after injection at the dose of 0.025 mg value expressed in % dose per gram ratio; format: ADME, organism-based; summary of the method: as §2
Rattus norvegicus [28] = experiment: Biodistribution of I-125 labeled compound in rat lungs, 2 min after intravenous injection. value expressed in average % dose per organ; value may range from 15.7 to 18.7; format: ADME, organism-based, Lung; conditions: in vivo
Rattus norvegicus [29] = species on record: Rattus norvegicus; experiment: Effect of specific activity of compound on biodistribution in rats lungs 1 hr after injection at the dose of 2.5 mg value expressed in average % dose per organ; value may range from 5.89 to 8.67; format: ADME, organism-based, Lung; conditions: in vivo; summary of the method: as §2
Rattus norvegicus [30] = experiment: Biodistribution of I-125 labeled compound in rat brain, 2 min after intravenous injection. value expressed in average % dose per organ; value may range from 1.71 to 1.95; format: ADME, organism-based; conditions: in vivo
Rattus norvegicus [31] = experiment: Biodistribution of I-125 labeled compound in rat liver, 1 hr after intravenous injection. value expressed in average % dose per organ; value may range from 6.22 to 7.81; format: ADME, organism-based; conditions: in vivo
[32] = Biodistribution of [125I]- compound in a monkey kidneys. 1 hr after intravenous injection. the value expressed in %dose/gram; conditions: simiiformes, in vivo
Rattus norvegicus [33] = species on record: Rattus norvegicus; experiment: Effect of specific activity of compound on biodistribution in rats blood 1 hr after injection at the dose of 0.025 mg value expressed in average % dose per organ; value may range from 0.84 to 0.99; format: ADME, organism-based; conditions: in vivo

Average dose per organ (Rattus norvegicus [1]): 9.24%
Distribution coefficient (Rattus norvegicus [2]): 11.6
Dose/g [3]: 1.05%
Dose/g [4]: 0.002%
Average dose per organ (Rattus norvegicus [5]): 2.38%
Dose per organ [6]: 1.23%
Average dose per organ (Rattus norvegicus [7]): 0.17%
Average dose per organ (Rattus norvegicus [8]): 0.13%
Dose/g [9]: 0.149%
Average dose per organ (Rattus norvegicus [10]): 0.33%
Dose/g [11]: 0.039%
Average dose per organ (Rattus norvegicus [12]): 11.9%
Average dose per organ (Rattus norvegicus [13]): 12.2%
Average dose per organ (Rattus norvegicus [14]): 15.2%
Average dose per organ (Rattus norvegicus [15]): 4.5%
Dose per organ [16]: 0.333%
Average dose per organ (Rattus norvegicus [17]): 1.1%
Average dose per organ (Rattus norvegicus [18]): 0.72%
Average dose per organ (Rattus norvegicus [19]): 0.22%
Dose/g [20]: 0.267%
Distribution coefficient (Rattus norvegicus [21]): 3.39
Dose/g [22]: 0.00168%
Average dose per organ (Rattus norvegicus [23]): 3.23%
Dose per organ [24]: 16.1%
Average dose per organ (Rattus norvegicus [25]): 12.8%
Average dose per organ (Rattus norvegicus [26]): 6.74%
Ratio (Rattus norvegicus [27]): 17.6%
Average dose per organ (Rattus norvegicus [28]): 16.9%
Average dose per organ (Rattus norvegicus [29]): 6.87%
Average dose per organ (Rattus norvegicus [30]): 1.8%
Average dose per organ (Rattus norvegicus [31]): 7.14%
Dose/g [32]: 0.602%
Average dose per organ (Rattus norvegicus [33]): 0.91%
SMILES: Cc1cc(I)cc(CNCCCN(C)C)c1O

Reference: ChEMBL document CHEMBL1122426, “Radioiodine-labeled N,N-dimethyl-N'-(2-hydroxy-3-alkyl-5-iodobenzyl)-1,3-propanediamines for brain perfusion imaging” (J Med Chem, 1983)
